Measured values from different studies.
Each line is one published result; the experiments were not run side by side.
Target: Serine/threonine-protein kinase Sgk1 (SGK1, Homo sapiens, UniProt O00141)
Residues used in one study (O00141 1-431): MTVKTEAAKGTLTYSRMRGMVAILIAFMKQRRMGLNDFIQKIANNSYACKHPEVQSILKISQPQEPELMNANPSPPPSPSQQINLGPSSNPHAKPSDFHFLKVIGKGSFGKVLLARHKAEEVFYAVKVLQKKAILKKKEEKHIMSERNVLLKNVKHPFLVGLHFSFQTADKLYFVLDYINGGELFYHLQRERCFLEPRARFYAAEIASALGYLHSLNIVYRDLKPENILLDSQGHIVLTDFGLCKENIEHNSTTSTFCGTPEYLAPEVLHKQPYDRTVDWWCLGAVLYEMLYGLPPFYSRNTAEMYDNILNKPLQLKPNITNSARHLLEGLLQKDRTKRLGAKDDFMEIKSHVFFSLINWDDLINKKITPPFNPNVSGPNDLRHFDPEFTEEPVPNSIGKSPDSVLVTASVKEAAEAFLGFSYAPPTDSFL

SMILES	effect on	mode	technique	concentration	measurement	result
FC(F)c1nc2ccccc2n1-c1nc(N2CCOCC2)nc(N2CCOCC2)n1	enzyme activity	inhibitor		10 µM	remaining activity	98%
CC(C)(C)C(=O)c1sc(NC2CCCCC2)nc1N	enzyme activity	inhibitor		10 µM	remaining activity	91%
Nc1ncnc2occ(-c3ccc(NC(=O)Nc4cc(C(F)(F)F)ccc4F)cc3)c12	cell-free assay	inhibitor		20 µM	remaining signal	10%
CC(C)(O)[C@H]1CC[C@H](Nc2ccc3ncc(-c4cccc(C(F)(F)F)c4)n3n2)CC1	enzyme activity	inhibitor		1 µM	remaining activity	99.4%
CNCc1ccc(-c2cc(-c3nc(-c4ccc(S(=O)(=O)C(C)C)cc4)cnc3N)on2)cc1	enzyme activity	inhibitor		0.4 µM	inhibition	0%
CCN(CC)CCNC(=O)c1c(C)[nH]c(/C=C2\C(=O)Nc3ccc(F)cc32)c1C	enzyme activity	inhibitor		10 µM	inhibition	86%
O=C1NC(=O)c2cc(Nc3ccc(F)cc3)c(Nc3ccc(F)cc3)cc21	cell-free assay			0.5 µM	remaining signal	103%
CC/C(=N\NC(=O)C(C)Nc1ccccc1)c1ccc(O)c(C)c1O (centres unmarked)	enzyme activity	inhibitor		0.1 µM	inhibition	44.6%
Cc1nc(C2CCN(C(=O)c3ccc(OC(F)(F)F)cc3N)CC2)c2ncc(N3CCN(C)CC3)cc2n1	cell-free assay		competition with immobilised ligand	1 µM	remaining binding	100%
COc1cc(Cl)c(C(=O)N[C@@H](CN[C@H]2CC[C@@H](N)CC2)Cc2ccc(C#N)cc2)cc1-c1ccc(CN[C@H](C)c2ccc(C)cc2)o1	enzyme activity	inhibitor		1 µM	remaining activity	94%
CCC(=N\O)/C(C)=C/c1ccc(F)cc1	cell-free assay		competition with immobilised ligand	1 µM	remaining binding	89%
Nc1ncnc2n[nH]c(Nc3ccc(F)cc3)c12	cell-free assay			0.5 µM	remaining signal	91.5%
C[C@H](NC(=O)c1cnc2n1[C@](C)(Cc1ccc(C#N)cc1)C(=O)N2c1cc(Cl)c(F)c(Cl)c1)C(=O)NC1(c2ccccn2)CC1	cell-free assay		competition with immobilised ligand	1 µM	remaining binding	100%
CCCOc1ccc(OC)c(F)c1C(=O)c1ccc(C(=O)N[C@@H]2CNC[C@H]2NC(=O)c2ccc3[nH]ncc3c2)cc1	enzyme activity	inhibitor		0.5 µM	remaining activity	47%
O=C(NS(=O)(=O)c1ccc(NCC2CCOCC2)c([N+](=O)[O-])c1)c1ccc(N2CCN(Cc3ccc(C(F)(F)F)cc3-c3ccc(Cl)cc3)CC2)cc1Oc1cnc2[nH]ccc2c1	cell-free assay		competition with immobilised ligand	1 µM	remaining binding	88%
CN(C)C1CCN(CC#Cc2nn(C3CCCC3)c3nc(NCc4ccccc4)ncc23)C1 (centres unmarked)	enzyme activity	inhibitor	FRET	1 µM	inhibition	9%
CCOCCn1cc(C(=O)Nc2ccc(-n3nc(-c4cccnc4)cc3C(F)(F)F)cn2)ccc1=O	cell-free assay		competition with immobilised ligand	1 µM	remaining binding	83%
Cc1sc(C(=O)NC2COC2)cc1-n1cc(NC(=O)Nc2c(F)cccc2Cl)cn1	enzyme activity	inhibitor		10 µM	remaining activity	115%
O=C(Nc1ccc(Oc2ccc(F)cc2)cc1)N1CCc2ncccc2[C@H]1c1ccc(F)cc1	cell-free assay		competition with immobilised ligand	1 µM	remaining binding	95%
CCN(CC)c1ccc(C2=NNC(=O)CC2C)cc1[N+](=O)[O-] (centres unmarked)	enzyme activity	inhibitor		10 µM	remaining activity	100%
